Assay results published in ChEMBL document CHEMBL1137655, “Isoxyl activation is required for bacteriostatic activity against Mycobacterium tuberculosis” (2007).
Values after ≈ are worked out from the molar mass of the structure shown.

Columns and labels:
[1] = tested on: Mycobacterium tuberculosis; experiment: microbe, parasite or virus in culture; details: H37Rv
[2] = tested on: Mycobacterium tuberculosis; experiment: microbe, parasite or virus in culture; details: Mt103
[3] = tested on: Mycobacterium tuberculosis H37Rv; experiment: Inhibition of Mycobacterium tuberculosis H37Rv recombinant DesA3-mediated unsaturated fatty acid synthesis using Mycobacterium smegmatis MC2155 membrane and partially purified EthA as cofactors assessed as oleic acid levels relative to control; set-up: scale not given: the % may be the effect or the level left
Outline: (§1)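 Cell-free desaturation: 0.5 mg M. smegmatis membrane protein, 3 μg His-tagged DesA3 purified from M. smegmatis, 500 μM palmitoyl-CoA, 1 mM NADPH, ±6 μg purified EthA, ISO 0 or 10 μg/ml final, 25 mM Tris-HCl pH 7.5; 75 min at 30°C; chloroform:methanol extraction, methyl esters, GC relative percentages.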

[4] = tested on: Mycobacterium tuberculosis H37Rv; experiment: Inhibition of Mycobacterium tuberculosis H37Rv recombinant DesA3-mediated unsaturated fatty acid synthesis using Mycobacterium smegmatis MC2155 membrane as cofactor assessed as stearic acid levels relative to control; set-up: scale not given: the % may be the effect or the level left
Outline: as §1

[5] = tested on: Mycobacterium tuberculosis; experiment: Antimycobacterial activity against Mycobacterium tuberculosis isolate Mt103 expressing VV16 plasmid by colorimetric resazurin microtiter assay; assay type: functional
Outline: (§2)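 Resazurin colorimetric microtiter MIC in 7H9-ADC broth with 2% DMSO at 37°C; strains carry empty pVV16 or pVVethA complementation vector; ISO tested up to 40 μg/ml, highest soluble level.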

[6] = tested on: Mycobacterium tuberculosis H37Rv; experiment: Inhibition of Mycobacterium tuberculosis H37Rv recombinant DesA3-mediated unsaturated fatty acid synthesis using Mycobacterium smegmatis MC2155 membrane and partially purified EthA as cofactors assessed as palmitic acid levels relative to control; set-up: scale not given: the % may be the effect or the level left
Outline: as §1

[7] = tested on: Mycobacterium tuberculosis H37Rv; experiment: Inhibition of Mycobacterium tuberculosis H37Rv recombinant DesA3-mediated unsaturated fatty acid synthesis using Mycobacterium smegmatis MC2155 membrane as cofactor assessed as palmitoleic acid levels relative to control; set-up: scale not given: the % may be the effect or the level left
Outline: as §1

[8] = tested on: Mycobacterium tuberculosis H37Rv; experiment: Inhibition of Mycobacterium tuberculosis H37Rv recombinant DesA3-mediated unsaturated fatty acid synthesis using Mycobacterium smegmatis MC2155 membrane and partially purified EthA as cofactors assessed as tuberculostearic acid levels relative control; set-up: scale not given: the % may be the effect or the level left
Outline: as §1

[9] = tested on: Mycobacterium tuberculosis H37Rv; experiment: Inhibition of Mycobacterium tuberculosis H37Rv recombinant DesA3-mediated unsaturated fatty acid synthesis using Mycobacterium smegmatis MC2155 membrane as cofactor assessed as palmitic acid levels relative to control; set-up: scale not given: the % may be the effect or the level left
Outline: as §1

[10] = tested on: Mycobacterium tuberculosis H37Rv; experiment: Inhibition of Mycobacterium tuberculosis H37Rv recombinant DesA3-mediated unsaturated fatty acid synthesis using Mycobacterium smegmatis MC2155 membrane and partially purified EthA as cofactors assessed as palmitoleic acid levels relative to control; set-up: scale not given: the % may be the effect or the level left
Outline: as §1

[11] = tested on: Mycobacterium tuberculosis H37Rv; experiment: Inhibition of Mycobacterium tuberculosis H37Rv recombinant DesA3-mediated unsaturated fatty acid synthesis using Mycobacterium smegmatis MC2155 membrane as cofactor assessed as tuberculostearic acid levels relative to control; set-up: scale not given: the % may be the effect or the level left
Outline: as §1

[12] = tested on: Mycobacterium tuberculosis; experiment: Antimycobacterial activity against wild-type Mycobacterium tuberculosis H37Rv ATCC 25618 expressing VV16 plasmid by colorimetric resazurin microtiter assay; assay type: functional
Outline: as §2

[13] = tested on: Mycobacterium tuberculosis H37Rv; experiment: Inhibition of Mycobacterium tuberculosis H37Rv recombinant DesA3-mediated unsaturated fatty acid synthesis using Mycobacterium smegmatis MC2155 membrane as cofactor assessed as oleic acid levels relative to control; set-up: scale not given: the % may be the effect or the level left
Outline: as §1

[14] = tested on: Mycobacterium tuberculosis H37Rv; experiment: Inhibition of Mycobacterium tuberculosis H37Rv recombinant DesA3-mediated unsaturated fatty acid synthesis using Mycobacterium smegmatis MC2155 membrane and partially purified EthA as cofactors assessed as stearic acid levels relative to control; set-up: scale not given: the % may be the effect or the level left
Outline: as §1

Row | Structure (SMILES) | MIC [1] [µg/mL] | MIC [2] [µg/mL] | Activity [3] [%] | Activity [4] [%] | MIC [5] [µg/mL] | Activity [6] [%] | Activity [7] [%] | Activity [8] [%] | Activity [9] [%] | Activity [10] [%] | Activity [11] [%] | MIC [12] [µg/mL] | Activity [13] [%] | Activity [14] [%]
1 | CCc1cc(C(N)=S)ccn1 [ETHIONAMIDE] | 5 (≈ 30.1 µM) | 5 (≈ 30.1 µM) |  |  |  |  |  |  |  |  |  |  |  | 
2 | CC(C)CCOc1ccc(NC(=S)Nc2ccc(OCCC(C)C)cc2)cc1 [TIOCARLIDE] |  |  | 4.4 | 1 | 5 (≈ 12.5 µM) | 49.8 | 0.1 | 42.8 | 54.1 | 1.9 | 44.7 | 5 (≈ 12.5 µM) | 0.1 | 1.1
